The source made the active and inactive calls. The rule behind the calls is not given here.

The values below come from ChEMBL document CHEMBL3621189, “Identification of non-peptidic cysteine reactive fragments as inhibitors of cysteine protease rhodesain” (Bioorg Med Chem Lett, 2015).

Assay [1] concerns Trypanosoma brucei brucei. In words: Antitrypanosomal activity against Trypanosoma brucei brucei 427 assessed as growth inhibition after 24 hrs by Alamar Blue assay. In kind it is functional, organism-based. The following applies: Trypanosoma brucei, 427, 24 h. In general terms: Alamar Blue is a resazurin reagent that responds to reducing activity.
In assay [2] the target is Rhodesain (Trypanosoma brucei rhodesiense) (UniProt Q95PM0). In words: Inhibition of Trypanosoma brucei rhodesiense Rhodesain expressed in Pichia pastoris using Z-Phe-Arg-AMC as substrate at 10 uM preincubated for 30 mins followed by substrate addition by fluorescence assay relative to control. A digest of the protocol: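 Single-concentration enzymatic screen of a 200-member cysteine-reactive electrophilic fragment library at 10 μM against rhodesain, scored as percent inhibition. Actives were retested at 10 μM in a confirmatory enzymatic assay.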

For assay [3] the target is unchanged. Description: Time-dependent inhibition of Trypanosoma brucei rhodesiense Rhodesain expressed in Pichia pastoris using Z-Phe-Arg-AMC as substrate assessed as ratio of Kinact to Ki preincubated for 30 mins followed by substrate addition measured for 7 mins by fluorescence assay.
The subject of assay [4] is HepG2. Description: Cytotoxicity against human HepG2 cells after 72 hrs by MTT assay. In kind it is cell-based. The following applies: HepG2, 72 h. For orientation: Formazan colour is commonly taken as a measure of viable cells.

Rhodesain (Trypanosoma brucei rhodesiense), sequence (Q95PM0 1-450): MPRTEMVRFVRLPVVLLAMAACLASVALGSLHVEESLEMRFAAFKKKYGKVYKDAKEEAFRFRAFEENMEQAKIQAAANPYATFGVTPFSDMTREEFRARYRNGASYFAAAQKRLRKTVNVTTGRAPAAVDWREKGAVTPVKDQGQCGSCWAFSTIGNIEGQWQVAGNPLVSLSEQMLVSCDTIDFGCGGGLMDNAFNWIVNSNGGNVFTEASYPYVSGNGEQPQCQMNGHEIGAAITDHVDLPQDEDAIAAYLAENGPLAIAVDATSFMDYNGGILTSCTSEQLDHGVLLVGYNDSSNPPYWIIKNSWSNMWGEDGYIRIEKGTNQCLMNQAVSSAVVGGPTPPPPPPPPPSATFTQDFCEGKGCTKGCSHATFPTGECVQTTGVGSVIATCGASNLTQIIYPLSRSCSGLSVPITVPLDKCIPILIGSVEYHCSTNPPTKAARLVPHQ

In general, IC50 refers to the midpoint of a concentration-inhibition curve. What is called inhibition is the drop in the measured response relative to a control, in per cent. As for `COC(=O)/C=C/CNC(=O)C1CCN(C(=O)CC(C)C)CC1`, the IC50 in assay [1] was > 50 µM; in assay [4], > 150 µM. Further, the inhibition in assay [2] is < 40%. Moreover, the inhibition entry in assay [3] was “inactive”.

Turning to `COC(=O)/C=C/CNC(=O)c1sc(-c2ccccc2F)nc1C`, the IC50 in assay [1] was 30.3 µM; in assay [4] it was > 150 µM. Besides, the Ratio in assay [3] came out at 18.3 M⁻¹ s⁻¹.

On to `Cc1nc(-c2ccccc2F)sc1C(=O)NC/C=C/S(C)(=O)=O`, for which the IC50 was found to be 30.2 µM in assay [1] and 69 µM in assay [4]. Further, the inhibition in assay [2] is < 40%. In assay [3], the Ratio was 3.47 M⁻¹ s⁻¹.

As for `COC(=O)/C=C/CNC(=O)c1cc(-c2ccc(C)cc2)on1`, the IC50 in assay [1] was 43.4 µM; in assay [4] it was > 150 µM. Also, the Ratio in assay [3] amounted to 13.2 M⁻¹ s⁻¹.

In the case of `CC(C)CC(=O)N1CCC(C(=O)NC/C=C/S(C)(=O)=O)CC1`, the IC50 in assay [1] was > 50 µM; in assay [4], > 150 µM. Further, in assay [2], the inhibition is < 40%. The inhibition entry in assay [3] is “inactive”.

On to `Cc1ccc(-c2cc(C(=O)NC/C=C/S(C)(=O)=O)no2)cc1`, for which the IC50 in assay [1] was 29.5 µM; in assay [4], 76 µM. Moreover, in assay [2], the inhibition was < 40%. The inhibition entry in assay [3] is “inactive”.
